# Hits are enriched below; roughly 2.9% of the tested compounds scored in any of these assays.
# FGF22 binding: binders of recombinant human FGF22 by thermal shift; 1.5% of 340,000 active; activity (Tm shift, normalised), % at 9.99 µM; AID 651658; Q9HCT0; SYPRO orange fluorescence; percent of sucrose octasulfate shift, DMSO zero;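 active = mean Tm shift, scaled 0 neutral to 100 positive control, at about 1.3% or above, every replicate too, limit read from the data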
# Target sequence (Q9HCT0 whole entry, looked up): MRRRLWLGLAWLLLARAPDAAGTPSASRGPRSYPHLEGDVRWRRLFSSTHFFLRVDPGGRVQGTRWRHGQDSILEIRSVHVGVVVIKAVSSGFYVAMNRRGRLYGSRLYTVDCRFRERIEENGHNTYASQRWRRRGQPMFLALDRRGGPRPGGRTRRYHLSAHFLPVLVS
# Vif inh: blocks HIV Vif function; 0.35% of 340,000 active; AID 602346; HEK293T cells, Vif self-association by quenched fluorescence, imaging, 24 h; inhibition, % at 7.49 µM; in the data active = inhibition above about 50%, passing the limit was not always enough
# Cneo AK release: causes C. neoformans cell lysis | lysis activity, % at 15 µM | AID 651654 | 0.2% of 360,000 active | adenylate kinase release luminescence, 4 h; normalised: neutral wells 0, clomiphene wells 100;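 active = mean lysis activity across replicates of at least 80%, whatever share of replicates individually reach that level; inactive = mean lysis activity below 80%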
#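 Signal: Adenylate kinase release luminescence | Assay system: Log-phase Cryptococcus neoformans yeast cells | Input: Cells at 5 × 10^6 per mL | Buffer or medium: Fresh YPD growth medium | Compound: Single dose | Schedule: Static 4 h at 37 °C with compound, 1 h detection | Controls: Clomiphene | Read-out: Luminescence rise reflecting yeast cell lysis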
# PGC1a acetyl inh: lowers PGC1a acetylation signal in U2OS cells; inhibition, % at 15.6 µM; 0.17% of 350,000 active; AlphaScreen anti-acetyl-lysine; with virally co-expressed GCN5 acetyltransferase;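 active = every replicate shows inhibition of at least 40%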;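 also: 0% = neutral control wells and 100% = positive control wells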
# PglD inh: inhibitors of Campylobacter jejuni PglD acetyltransferase; purified PglD enzyme, DTNB colorimetric CoA detection; inhibition, % at 12.5 µM; 0.098% of 360,000 active; AID 602405; in the data active = inhibition above about 16%, passing the limit was not always enough
# rRNA inh HTS: inhibits bacterial ribosomal RNA function over humanized ribosomes. 1.6% of 350,000 active. AID 720706. GFP signal change (wild-type ribosome), % (test concentration not listed). E. coli WT GFP vs humanized-ribosome RFP mutants, fluorescence, 24 h; stronger effect = lower value; DMSO median 0, no signal -100;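 active = significant combined selectivity score with lowered wild-type GFP, culture density cut under 30%, mutant RFP and density less affected; inactive = any of these conditions unmet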
# * hit, by the source's call; / = no result shown.
SMILES,FGF22 binding,Vif inh,Cneo AK release,PGC1a acetyl inh,PglD inh,rRNA inh HTS
C[C@H](CO)N1C[C@H](C)[C@@H](CN(C)S(=O)(=O)c2cn(C)cn2)Oc2ncc(/C=C/c3ccccc3)cc2C1=O,0,/,-15,-1,-1,-4
Cc1ccc(C)c(NC2=C(Cl)C(=O)OC2OC(=O)c2ccco2)c1 (configuration not stated),0,1,-2,/,-7,-28*
CO[C@@H]1CN(C)C(=O)c2cc(NC(=O)Nc3ccc4c(c3)OCO4)ccc2OC[C@H](C)NC[C@@H]1C,-1,/,-2,1,1,4
C[C@H](NS(=O)(=O)c1c(Cl)cccc1Cl)C(=O)NNC(=O)COc1ccccc1F,0,52*,0,/,2,1
CCCNC(=O)OCc1cccnc1Sc1ccc(C)cc1,43*,-6,-1,-5,-3,-29
COCC(=O)Nc1ccc2c(c1)C(=O)N(C)[C@H]1CC[C@H](CC(=O)NCC3CC3)O[C@H]1CO2,0,/,-4,-5,-4,4
CC(=O)Nc1ccc2c(c1)C(=O)N(C)C[C@@H](C)[C@@H](CN(C)C(=O)NC(C)C)O2,/,/,/,/,/,-1
Cn1c(N)c(C(=O)COC(=O)c2cc(S(=O)(=O)N3CCCCC3)ccc2Cl)c(=O)n(C)c1=O,0,-1,/,/,/,-26
COc1ccc(NC(=O)O[C@@H](c2ccc(OC)c(O)c2)[C@H](CCO)OC)cc1,0,/,-12,-3,3,/
COCC(=O)N(C)C[C@@H]1Oc2ncc(C#CC(C)(C)O)cc2C(=O)N([C@H](C)CO)C[C@H]1C,0,/,0,6,3,-1
Fc1ccccc1NC(=S)NCCc1cccc(Cl)c1,0,-17,97*,8,3,-25
C#CCOCCOCCOCCNc1nc(N2CCN(C(=O)CCCCCCCCCCNC(=O)[C@H]([C@@H](C)CC)n3cc(CCCCN=C(N)N)nn3)CC2)nc(N2CCN(C(=O)CCCCCCCCCCNC(=O)[C@@H]([C@H](C)O)n3cc(C)nn3)CC2)n1,/,-3,0,-21,0,-40*
NC(=O)NCC#Cc1ccc2c(c1)[C@]1(C(=O)N2)[C@H](c2ccccc2OCCO)N2[C@H](c3ccccc3)[C@H](c3ccccc3)OC(=O)[C@H]2[C@@H]1C(=O)O,0,/,0,/,-3,/
COc1ccc(/C(N)=N/OC(=O)Cc2ccc(C)cc2)cc1,0,-1,/,/,/,6
COc1cccc(CNC(=O)C[C@H]2CC[C@H](NS(=O)(=O)c3ccccc3OC)[C@H](CO)O2)c1,0,/,0,-7,1,-1
OCCNc1nc(N2CCCCC2)nc2ccccc12,0,0,0,67*,5,-4
COc1cccc(CC(=O)Nc2cc(S(=O)(=O)N3CCOCC3)ccc2N2CCN(C)CC2)c1,0,-8,-3,3,2,6
O=C(CCCNC(=O)c1ccc(Cl)cc1)Nc1nccs1,0,-2,87*,-4,2,3
Cc1ccc(OCc2nc(C#N)c(N3CCCCC3)o2)cc1,0,4,/,/,/,-32*
COc1ccc(NC(=O)Nc2ccc3c(c2)C(=O)N([C@@H](C)CO)C[C@H](C)[C@@H](CN(C)C(=O)Nc2c(C)noc2C)OCCCC[C@H](C)O3)cc1,0,/,0,-6,-2,-2
O=C(N=Nc1c(O)[nH]c2ccc(Br)cc12)c1ccccc1-n1cccc1,0,26,-2,-36,-2,-29*
COc1cccc(C(=O)NNC(=O)CCc2ccccc2)c1,43,0,0,0,7,-21*
O=C(NCc1ccco1)c1csc(Nc2ccccc2Cl)n1,/,-7,0,5,0,/
COc1ccc(CNc2ncnc3cc(OC)c(OC)cc23)cc1OC,0,-9,/,/,/,-17*
CC(=O)c1cccc(NC(=O)Nc2cccnc2)c1,/,/,-5,50*,-2,/
CC(C)=CCn1c2ccc(NC(=O)NCc3ccc(F)cc3)cc2c(=O)n1C,0,-1,-1,2,-3,-1
CCO[C@H]1OC(C(=O)NCc2ccccc2)=C[C@@H](c2ccccc2)[C@@H]1CCCO,0,4,-1,3,-2,-25*
